The list is not random: actives were taken first. Their share in the collection is about 4%.
OX1R antag-1: antagonists of human orexin 1 receptor; inhibition, % at 5 µM; CHO/OX1R cells, Fluo-8 calcium fluorescence, orexin A; O43613; 330,000 tested, 0.43% active;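 active means inhibition above its plate's threshold, mean inhibition of all tested compounds on the plate plus 3 SD, cut at about 37% in these data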;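 further: 0% = orexin A challenge wells and 100% = SB-334867-A antagonist wells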
TAAR1 agonist: agonists of human TAAR1. Q96RJ0. 360,000 tested, 0.99% active. activation, % at 3 µM. CHO RD-HGA16 TAAR1, Fluo-8 calcium fluorescence; vehicle wells 0%, saturating PEA agonist 100%;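 active means activation above the mean activation of all test compounds in the run plus 3 SD, cut at about 38% in these data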
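test system = CHO RD-HGA16 cells carrying human TAAR1 plus Gα16 | schedule = 17-24 h seeding, 75 min 37 °C dye, 30 min RT | compound dosing = 3 µM single concentration | control set = DMSO and PEA EC100 | replicates = n 1 | signal = Fluo-8 fluorescence, 5 s baseline then 140 s kinetic read | measure = percent activation vs PEA EC100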
TAAR1 antagonist: antagonists of human TAAR1; Q96RJ0; CHO RD-HGA16 TAAR1, Fluo-8 calcium fluorescence, antagonist; inhibition, % at 3 µM; 360,000 tested, 1.5% active; AID 624466;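 active means inhibition above a per-plate cutoff, the mean inhibition of test compounds on that plate plus 3 SD, cut at about 49% in these data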;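 further: 0% = DMSO plus EC80 beta-PEA response and 100% = DMSO alone without agonist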
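Test system – hTAAR1-expressing CHO RD-HGA16 cells, Gα16-coupled · Reagent – β-PEA at EC80 concentration, post-compound challenge · Compound dosing – 3 µM, single point · Timing – 140 s kinetic read after compound, 140 s after agonist · Detection – Fluo-8 intracellular calcium dye fluorescence, real-time kinetic reads · Control set – DMSO and EC80 PEA controls · Repeats – n of 1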
NTR1 ag: agonists of human neurotensin receptor NTR1; 330,000 tested, 0.17% active; NTR1-U2OS beta-arrestin-GFP spot imaging, agonist mode; activation, % at 20 µM; P30989; AID 493036;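 active means activation at or above 40% of the spot to cytoplasm intensity ratio, with at least 20 cells analyzed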;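 further: 0% = DMSO without peptide and 100% = 100 nM NTR1 peptide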
Target sequence (P30989 whole entry, looked up): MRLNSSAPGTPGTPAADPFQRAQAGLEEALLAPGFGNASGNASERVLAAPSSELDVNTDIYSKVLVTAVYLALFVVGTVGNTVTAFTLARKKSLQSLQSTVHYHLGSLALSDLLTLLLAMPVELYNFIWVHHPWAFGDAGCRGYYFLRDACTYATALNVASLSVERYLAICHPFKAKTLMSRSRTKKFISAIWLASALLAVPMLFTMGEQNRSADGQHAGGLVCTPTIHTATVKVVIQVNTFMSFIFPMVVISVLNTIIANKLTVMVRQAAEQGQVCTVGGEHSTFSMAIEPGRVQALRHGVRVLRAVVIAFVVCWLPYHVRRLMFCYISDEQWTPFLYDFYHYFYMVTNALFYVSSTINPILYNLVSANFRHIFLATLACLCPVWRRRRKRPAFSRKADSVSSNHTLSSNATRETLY
CHO parental Ca: counter-screen: ATP calcium response change in parental CHO cells | parental CHO-K1, ATP-induced calcium, Fluo-8 fluorescence | inhibition, % at 5.6 µM | 330,000 tested, 0.63% active;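 active means inhibition above that plate's mean sample inhibition plus 3 SD, cut at about 26% in these data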;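 further: 0% = ATP-challenged DMSO wells and 100% = DMSO wells without ATP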
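Material: Parental CHO cells | Reagent: ATP | Compound dosing: Single nominal dose of 5.6 µM per compound | Detection: Intracellular calcium via Fluo-8 no-wash fluorescent dye | Read-out: % inhibition of ATP-induced calcium mobilization | Benchmarks: Low control ATP plus DMSO, high control DMSO only | Replicates: Singlicate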
OX1R antag-2: blocks the human orexin 1 receptor; O43613; OX1R-expressing cells, FRET antagonist read-out; inhibition, % at 6.6 µM; 330,000 tested, 1.8% active; in the data active means inhibition mostly above about 38%, no sharp cut-off; inactive means mostly below about 40%;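 further: 0% = agonist challenge alone and 100% = reference antagonist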
Active calls of the source: *; · = not tested or not shown.

SMILES	OX1R antag-1	TAAR1 agonist	TAAR1 antagonist	NTR1 ag	CHO parental Ca	OX1R antag-2
CCCCCc1c(CC)ncn1CCc1ccccc1OC	·	48.0*	52.8*	·	·	·
c1coc(-c2nc3nc4ccccc4nc3n2CC2CCCO2)c1 (stereo not given)	-19.1	12.6	29.3	1.8	-13.2	23.2
C[C@H](NC(=O)[C@H](Cc1ccccc1)NC(=O)c1cc2cc(Cl)ccc2n1C)C(=O)O	-11.7	-0.8	-6.6	-0.2	3.3	7.6
O=C(CNC(=O)C1COc2ccccc2O1)N/N=C/c1ccc(O)cc1O (stereo not given)	-0.6	40.9*	-19.5	7.5	-4.3	13.3
CC1CC(C)(C)CC2(C1)NC(=O)N(CC(=O)OCc1ccc(Br)cc1)C2=O (stereo not given)	-30.8	41.3*	22.7	2.0	-9.9	-3.5
COc1cccc(NS(=O)(=O)c2ccc3c(c2)CCN3C(C)=O)c1	-7.6	3.9	6.6	0.2	4.8	2.0
COc1ccccc1CNc1ccc(Br)cn1	-26.1	-3.7	4.5	1.3	-15.2	1.2
COc1cccc(-c2nc(NCc3cccnc3)c3ccccc3n2)c1O	·	3.5	21.2	3.0	·	·
COCCCNCCCCOc1ccc(Br)cc1C	-17.0	41.4*	-7.5	-0.3	-11.3	1.2
Cc1ccc(-c2nnc(Nc3ccc4c(c3)OCO4)c3ccccc23)cc1S(=O)(=O)NC(C)C	37.7	3.5	24.0	2.5	31.1*	38.0
O=C(CCCc1c[nH]c2ccccc12)NCCc1c[nH]c2ccccc12	19.3	6.1	19.0	2.2	1.5	48.8*
COc1c(C)cc(C(=O)C2CCCN(S(=O)(=O)N(C)C)C2)cc1C (stereo not given)	-21.5	4.2	-8.1	1.3	-12.3	35.1
O=C(NCC1COc2ccccc2O1)C1CCCN(S(=O)(=O)c2cccc3cccnc23)C1 (stereo not given)	-23.8	13.5	-4.6	1.8	-14.7	55.8*
CCCC(=O)NNc1c2ccccc2nc2ccccc12	-8.2	2.0	8.0	-2.2	-15.2	4.7
CC(=O)N(c1nc2ccccc2s1)N1C(=O)c2ccccc2C1=O	·	0.9	-39.0	·	·	·
CCc1noc(C)c1C(=O)Nc1ccc(S(=O)(=O)N2CCC(C)CC2)cc1	-7.3	11.8	0.2	1.7	-8.0	2.0
O=S(=O)(NCc1csc(-c2cccnc2)n1)c1ccc(Cl)s1	5.3	1.2	-6.3	11.3	-13.1	40.8*
CSc1nnc(-c2ccc(F)cc2)o1	-3.2	12.2	-2.2	0.7	-5.1	13.6
COc1cccc(CC(=O)NCC2CCN(C(=O)C(=O)c3cccs3)CC2)c1	·	0.5	1.0	·	·	·
CC1CC(C)(C)CC2(C1)NC(=O)N(CC(=O)Nc1ccc3[nH]c(=O)[nH]c3c1)C2=O (stereo not given)	2.8	1.4	-16.4	0.2	-3.8	2.5
CC(C)c1cc(C(C)C)c(S(=O)(=O)N2CCNCC2)c(C(C)C)c1	-37.0	14.9	-16.3	1.5	-22.4	5.8
Cc1cc(C)nc(Sc2ccc(C=O)cc2[N+](=O)[O-])n1	-0.9	2.4	7.6	2.7	5.6	27.2
Cc1ccc(OCCCCN2CCc3ccccc3C2)cc1	-34.4	40.5*	-17.8	-0.9	-21.3	14.5
O=c1c2cc(Br)ccc2nc(-c2cccc(C(F)(F)F)c2)n1O	19.8	46.2*	-9.3	1.2	28.3	39.0
C[C@@H]1C=CCCO[C@]12C(=O)N(Cc1ccc(F)cc1)c1cccc(Br)c12	·	-1.9	34.3	·	·	·
SMILES	OX1R antag-1	TAAR1 agonist	TAAR1 antagonist	NTR1 ag	CHO parental Ca	OX1R antag-2
O=[N+]([O-])c1ccc(N2CCN(C(=S)NCc3ccc(Cl)cc3)CC2)cc1	51.2*	6.3	36.0	0.3	84.4*	31.8
Cc1ccsc1C(=O)N1CCN(S(=O)(=O)c2cccc(F)c2)CC1	-14.2	5.3	-5.1	-0.7	-7.7	21.3
COc1cc(CN2C(=O)C(CCc3ccccc3)ON=C2c2cnccn2)cc(OC)c1 (stereo not given)	·	2.1	50.5*	·	·	·
Nc1[nH]c(C(=O)c2ccccc2)c(-c2ccccc2[N+](=O)[O-])c1C(=O)NCCc1c[nH]c2ccccc12	·	9.8	22.4	·	·	·
C=CCN(c1ccccc1)S(=O)(=O)c1cc2c(cc1C)NC(=O)CO2	-7.2	2.0	10.2	-1.6	-11.9	13.9
c1ccc(CCNc2ncnc3ccccc23)cc1	2.2	16.5	29.3	0.5	31.8*	39.9
O=C(COc1ccccc1)NNc1c2ccccc2nc2ccccc12	-10.0	10.8	45.4	13.8	2.3	85.7*
CCCC(=O)OCCNC(=O)c1cc2ccccc2oc1=O	-9.2	4.2	8.2	0.0	-17.7	62.1
CC(NC(=O)c1ccccc1)c1nnc(SCC(=O)NC2=NCCS2)n1C (stereo not given)	-15.5	-2.8	-16.3	0.9	-4.4	24.1
CN1CCC(N(C)C(=O)c2ccc(Cl)c(S(=O)(=O)N3CCCCC3)c2)CC1	-18.6	5.8	0.7	-0.8	-11.8	-2.2
COc1ccc(-c2cc(C(=O)N/N=C/c3cccnc3)c3ccccc3n2)cc1	·	6.0	11.4	2.2	·	·
COc1ccc(Cl)cc1NS(=O)(=O)c1c(C)[nH]c(C)c1C(=O)N1CCCCC1	11.8	4.6	-11.3	-0.6	-25.9	48.8*
CCN(Cc1ccccc1)S(=O)(=O)c1ccc(C(=O)N(CCCN(C)C)c2nc3ccc(F)cc3s2)cc1	-14.6	41.1*	39.9	17.4	-7.4	3.7
N=c1c(C(=O)NCC2CCCO2)cc2c(=O)n3ccccc3nc2n1Cc1ccc(F)cc1 (stereo not given)	-27.7	-1.2	-8.0	1.2	9.5	54.5*
Cc1ccc(NC(=O)CCn2cnc3ccccc3c2=O)cc1Cl	-27.2	39.7*	23.2	-1.6	-7.4	15.7
Cc1ccccc1-n1sc2cc(F)ccc2c1=O	13.0	44.0*	39.5	2.4	35.4*	27.1
COc1cccc2[nH]c(-c3ccccn3)nc12	·	3.0	-7.3	·	·	·
COc1ccc(N2CCN(C(=O)COC(=O)CNC(=O)c3ccccc3)CC2)cc1	-7.1	4.8	-23.5	1.9	-1.0	7.5
Cn1c(=O)c2c(ncn2CC(=O)Nc2nc(-c3ccc(F)c(F)c3)cs2)n(C)c1=O	-13.1	2.2	-30.0	0.7	98.8*	11.8
COC(=O)C1=C(C)N(Cc2cccc(C(F)(F)F)c2)C(=NCc2cc(OC)c(OC)c(OC)c2)NC1CCc1ccccc1 (stereo not given)	·	16.9	-10.5	·	·	·
